Data: PubChem BioAssay

Target: Muscarinic acetylcholine receptor M4 (Homo sapiens) (UniProt P08173)
Experiment: compounds altering M4/GIRK thallium flux, either direction, primary screen, M4 allosteric agonist project, cell-based, HEK293 M4/GIRK, BTC-AM (AID 625);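 also: thallium influx through GIRK channels coupled to M4 in HEK293 cells with BTC-AM dye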
Conditions: at 10 µM, actives lie on both sides
In short: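 Material: HEK293 cells with M4 receptor and GIRK channels; Times: cells overnight at 37 °C, BTC-AM loading 1 h, reads 2 min total; Technique: kinetic BTC-AM fluorescence sampled at 1 Hz, 10 s pre-addition baseline; Read-out basis: slope over 15–24 s of trace normalized to starting intensity; Controls: carbachol positive, DMSO negative.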

Chain of Muscarinic acetylcholine receptor M4 (Homo sapiens) (P08173 whole entry, looked up): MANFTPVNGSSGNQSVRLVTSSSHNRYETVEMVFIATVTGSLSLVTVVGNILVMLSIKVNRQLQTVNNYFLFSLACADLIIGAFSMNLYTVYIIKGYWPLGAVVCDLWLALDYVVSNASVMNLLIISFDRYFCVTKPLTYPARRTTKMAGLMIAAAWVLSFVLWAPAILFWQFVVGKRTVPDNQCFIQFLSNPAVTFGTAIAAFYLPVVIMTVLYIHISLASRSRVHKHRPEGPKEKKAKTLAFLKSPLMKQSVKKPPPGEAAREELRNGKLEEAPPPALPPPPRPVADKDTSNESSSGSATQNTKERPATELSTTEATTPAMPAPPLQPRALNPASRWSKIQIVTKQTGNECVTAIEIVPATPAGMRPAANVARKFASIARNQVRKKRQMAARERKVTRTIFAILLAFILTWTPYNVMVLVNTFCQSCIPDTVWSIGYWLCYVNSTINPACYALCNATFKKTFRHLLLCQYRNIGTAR

Fluorescence slope, inactive:
Cc1ccc(C)c(S(=O)(=O)NCc2ccc(C(=O)N3CCN(C)CC3)cc2)c1 0.00527, COc1ccc(S(=O)(=O)N2CCN(C3CCCCCCC3)CC2)cc1 0.00334, O=C1NCCCc2c1no[n+]2[O-] 0.00512, Cc1ccc(S(=O)(=O)Cc2ccc(C(=O)NCCCN3CCN(C)CC3)o2)cc1 0.00533, COC(=O)c1[nH]c2cccc(C)c2c1NC(=O)CN1CCCc2ccccc21 0.00793, Cc1ccccc1NC(=O)c1ccc(NC(=O)c2ccco2)cc1 0.00647, CCC(C)OC(=O)n1ccc(C(=O)Nc2nccs2)n1 (stereo not given) 0.00527, O=C(CCCn1c(=O)c2sccc2n(Cc2ccc(F)cc2)c1=O)NCc1ccco1 0.00594, O=C(Nc1ccc(CN2CCCCC2)cc1)c1ccc2c(c1)OCO2 0.00547, COc1cc(C(=O)N2c3ccccc3CC2C)cc(OC)c1OC (stereo not given) 0.0071, COC(=O)c1ccc(CSc2ncnc3c2nnn3-c2ccc(OC)cc2)o1 0.00411, Cc1ccc2nc(CSc3nnc(-c4ccco4)n3-c3ccccc3)cc(=O)n2c1 0.00636, Cc1nc(-c2cnn(-c3ccccc3)c2)c2cc(C)oc2n1 0.0027, COC(=O)CN1C(=O)C2(C(C#N)=C(N)Oc3c2c(C)nn3-c2ccccc2)c2ccccc21 (stereo not given) 0.0047, CC(=O)c1c(C)nc(C)nc1NC(=O)Cc1ccccc1 0.00735, O=C1c2ccccc2C(=O)N1OCc1ccccc1 0.00373, CS(=O)(=O)N(CC(=O)NCc1ccccn1)c1ccc2c(c1)OCCO2 0.00626, CCOc1ccc(NC(=O)CN2CCN(CC(=O)Nc3ccc(F)c(F)c3)CC2)cc1 0.00651, CCNC(=O)Cn1cnc2c1c(=O)n(C)c(=O)n2C 0.00466, COc1ccccc1C(=O)Nc1c2c(nn1-c1cccc(C)c1C)CS(=O)(=O)C2 0.00519, COc1ccc(-c2nc(N)nc(C)c2Oc2ccccc2Br)c(O)c1 0.00571, CCc1ccc(NC(=O)c2cc(-c3ccco3)on2)cc1 0.00523, CCOC(=O)N1CCC(N(C(=O)Nc2ccc(Cl)c(Cl)c2)C(C)CC)CC1 (stereo not given) 0.00507, Cc1ccc(C)c(-n2c(Cc3cc(=O)[nH]c(=O)[nH]3)nnc2SCC(=O)NCc2ccco2)c1 0.00457, CC(C)(C)OC(=O)N1CCOCCOCCN(C(=O)OC(C)(C)C)CCOCCOCC1 0.00267, O=C(Nc1ccc(N2CCCC2=O)cc1)c1cccc(F)c1 0.00447, CCOC(=O)C1CCN(Cc2ccc(C(=O)OC)cc2)CC1 0.0043, COc1ccc(OCC(=O)N2CCN(C(=O)c3cccs3)CC2)cc1 0.00633, Cn1cnnc1SCC(=O)NCc1cccc(C(F)(F)F)c1 0.00701, COC(=O)Cn1c(C)nc2c(sc3nc(C)cc(C)c32)c1=O 0.00473, CC1=C(C#N)C(=O)NC(C)(C)C1 0.00867, Cn1c(=O)c(C(=S)NC(=O)C2CC2)c(N)n(Cc2ccccc2)c1=O 0.00619, CCCc1[nH]nc2c1C(c1cccc(OC(=O)c3ccco3)c1)C(C#N)=C(N)O2 (stereo not given) 0.00951, CC(C)c1ccc(-c2nc(N3CCCCC3)[nH]c(=O)c2C#N)cc1 0.00632, Cn1cc(CC(=O)Nc2cccc(C#N)c2)c2ccccc21 0.00535, CCCN(CCC)CCNC(=O)C(NS(=O)(=O)c1ccc2c(c1)CCC(=O)N2)c1ccccc1 (stereo not given) 0.00588, O=c1c2ccccc2sn1-c1ccc(S(=O)(=O)N2CCCCC2)cc1 0.00829, Cc1ccc(-n2c(=O)[nH]c3c(C(N)=O)nc(CC(C)C)nc32)cc1 0.00328, CN1CCN(C(=O)CN(Cc2ccc(Cl)cc2)S(C)(=O)=O)CC1 0.00447, CCOC(=O)c1sc(NC(=O)CSc2nnc(-c3ccco3)n2CC)c(C(=O)OCC)c1C 0.00558

Test system: not listed separately
Experiment: inhibitors of Sendai virus-induced IRF3 signaling, primary screen, TLR/RLR signaling modifier project, cell-based, Sendai virus stimulus, luciferase, 10K MLSCN set (AID 602276;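 active = inhibition at or above 50% at 10 µM; inactive = inhibition below 50%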;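 also: firefly luciferase from ISG56 promoter only with Renilla not read in this screen; 0% = Sendai virus plus DMSO and 100% = medium plus DMSO without virus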)
Conditions: HEK293 RL24 IRF3 luciferase reporter, at 10 µM, active compounds read high

inhibition, inactive:
Cc1ccc(C)c(S(=O)(=O)NCc2ccc(C(=O)N3CCN(C)CC3)cc2)c1 3.27%, COc1ccc(S(=O)(=O)N2CCN(C3CCCCCCC3)CC2)cc1 16.2%, O=C1NCCCc2c1no[n+]2[O-] -17.2%, Cc1ccc(S(=O)(=O)Cc2ccc(C(=O)NCCCN3CCN(C)CC3)o2)cc1 14.1%, COC(=O)c1[nH]c2cccc(C)c2c1NC(=O)CN1CCCc2ccccc21 2.04%, Cc1ccccc1NC(=O)c1ccc(NC(=O)c2ccco2)cc1 -7.81%, CCC(C)OC(=O)n1ccc(C(=O)Nc2nccs2)n1 (stereo not given) -5.02%, O=C(CCCn1c(=O)c2sccc2n(Cc2ccc(F)cc2)c1=O)NCc1ccco1 7.63%, O=C(Nc1ccc(CN2CCCCC2)cc1)c1ccc2c(c1)OCO2 -5.51%, COc1cc(C(=O)N2c3ccccc3CC2C)cc(OC)c1OC (stereo not given) 17.5%, COC(=O)c1ccc(CSc2ncnc3c2nnn3-c2ccc(OC)cc2)o1 1.55%, Cc1ccc2nc(CSc3nnc(-c4ccco4)n3-c3ccccc3)cc(=O)n2c1 -11%, Cc1nc(-c2cnn(-c3ccccc3)c2)c2cc(C)oc2n1 10.4%, COC(=O)CN1C(=O)C2(C(C#N)=C(N)Oc3c2c(C)nn3-c2ccccc2)c2ccccc21 (stereo not given) 16.1%, CC(=O)c1c(C)nc(C)nc1NC(=O)Cc1ccccc1 12.7%, O=C1c2ccccc2C(=O)N1OCc1ccccc1 16.6%, CS(=O)(=O)N(CC(=O)NCc1ccccn1)c1ccc2c(c1)OCCO2 14.9%, CCOc1ccc(NC(=O)CN2CCN(CC(=O)Nc3ccc(F)c(F)c3)CC2)cc1 12.5%, CCNC(=O)Cn1cnc2c1c(=O)n(C)c(=O)n2C 12.1%, COc1ccccc1C(=O)Nc1c2c(nn1-c1cccc(C)c1C)CS(=O)(=O)C2 14.2%, COc1ccc(-c2nc(N)nc(C)c2Oc2ccccc2Br)c(O)c1 10.9%, CCc1ccc(NC(=O)c2cc(-c3ccco3)on2)cc1 -42.1%, CCOC(=O)N1CCC(N(C(=O)Nc2ccc(Cl)c(Cl)c2)C(C)CC)CC1 (stereo not given) 8.19%, Cc1ccc(C)c(-n2c(Cc3cc(=O)[nH]c(=O)[nH]3)nnc2SCC(=O)NCc2ccco2)c1 -2%, CC(C)(C)OC(=O)N1CCOCCOCCN(C(=O)OC(C)(C)C)CCOCCOCC1 4.46%, O=C(Nc1ccc(N2CCCC2=O)cc1)c1cccc(F)c1 -49%, CCOC(=O)C1CCN(Cc2ccc(C(=O)OC)cc2)CC1 0.779%, COc1ccc(OCC(=O)N2CCN(C(=O)c3cccs3)CC2)cc1 21.2%, Cn1cnnc1SCC(=O)NCc1cccc(C(F)(F)F)c1 4.51%, COC(=O)Cn1c(C)nc2c(sc3nc(C)cc(C)c32)c1=O -40.7%, CC1=C(C#N)C(=O)NC(C)(C)C1 13.9%, Cn1c(=O)c(C(=S)NC(=O)C2CC2)c(N)n(Cc2ccccc2)c1=O 10.8%, CCCc1[nH]nc2c1C(c1cccc(OC(=O)c3ccco3)c1)C(C#N)=C(N)O2 (stereo not given) 9.57%, CC(C)c1ccc(-c2nc(N3CCCCC3)[nH]c(=O)c2C#N)cc1 -5%, Cn1cc(CC(=O)Nc2cccc(C#N)c2)c2ccccc21 3.88%, CCCN(CCC)CCNC(=O)C(NS(=O)(=O)c1ccc2c(c1)CCC(=O)N2)c1ccccc1 (stereo not given) 8.32%, O=c1c2ccccc2sn1-c1ccc(S(=O)(=O)N2CCCCC2)cc1 3.69%, Cc1ccc(-n2c(=O)[nH]c3c(C(N)=O)nc(CC(C)C)nc32)cc1 -2.4%, CN1CCN(C(=O)CN(Cc2ccc(Cl)cc2)S(C)(=O)=O)CC1 18%, CCOC(=O)c1sc(NC(=O)CSc2nnc(-c3ccco3)n2CC)c(C(=O)OCC)c1C -9.39%
